This is an account of results in ChEMBL document CHEMBL4177753, “Structural Modification of Natural Product Ganomycin I Leading to Discovery of a α-Glucosidase and HMG-CoA Reductase Dual Inhibitor Improving Obesity and Metabolic Dysfunction in Vivo” (J Med Chem, 2018).

Structures are written as SMILES. Activity calls are given as the source filed them. The calls are words filed in the database; no cut-off is given here.

Assay [1] is described as follows: Inhibition of rat small intestinal mucosal alpha-glucosidase using p-nitrophenyl-alpha-D-glucopyranoside as substrate after 40 mins by colorimetric method. Put shortly: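 Rat small intestinal mucosal α-glucosidase; several compound concentrations, each run three times in parallel; phosphate-buffer control replaces compound, blank replaces enzyme. Absorbance at 405 nm; % inhibition = blank-corrected OD of test versus control; IC50 derived from the concentration gradient.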

Assay [2] concerns the target T1, 3-hydroxy-3-methylglutaryl-coenzyme A reductase (Sus scrofa) (UniProt Q1W675).
T1 sequence (whole entry): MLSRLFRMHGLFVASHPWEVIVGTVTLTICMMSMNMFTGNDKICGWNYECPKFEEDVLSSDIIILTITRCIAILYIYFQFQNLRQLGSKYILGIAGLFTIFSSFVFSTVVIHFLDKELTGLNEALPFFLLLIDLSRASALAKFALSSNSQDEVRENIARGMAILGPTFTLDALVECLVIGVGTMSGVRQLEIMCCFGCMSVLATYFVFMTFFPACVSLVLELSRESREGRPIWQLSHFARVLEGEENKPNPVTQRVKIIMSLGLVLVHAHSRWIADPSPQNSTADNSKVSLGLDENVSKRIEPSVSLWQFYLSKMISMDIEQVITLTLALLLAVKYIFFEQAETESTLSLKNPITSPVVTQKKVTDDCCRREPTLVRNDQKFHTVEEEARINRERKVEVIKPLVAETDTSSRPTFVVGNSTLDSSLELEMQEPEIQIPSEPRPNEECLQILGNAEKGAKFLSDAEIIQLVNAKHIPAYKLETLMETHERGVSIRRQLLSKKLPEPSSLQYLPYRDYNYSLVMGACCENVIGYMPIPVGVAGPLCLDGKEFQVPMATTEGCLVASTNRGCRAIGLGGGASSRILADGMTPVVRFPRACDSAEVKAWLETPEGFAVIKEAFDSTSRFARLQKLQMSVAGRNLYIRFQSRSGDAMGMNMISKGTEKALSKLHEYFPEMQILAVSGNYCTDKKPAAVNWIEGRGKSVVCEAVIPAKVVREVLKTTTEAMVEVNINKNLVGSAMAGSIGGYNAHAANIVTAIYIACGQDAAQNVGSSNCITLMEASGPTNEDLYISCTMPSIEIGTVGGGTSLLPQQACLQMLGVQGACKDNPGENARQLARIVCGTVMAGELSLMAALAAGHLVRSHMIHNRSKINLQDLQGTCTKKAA
As to the kind of experiment: (§1) Inhibition of pig liver microsomal HMG-CoA reductase by colorimetric method. Put shortly:
(§2)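 Pig liver microsomal HMG-CoA reductase; compounds tested at several concentrations, each in triplicate; control uses phosphate buffer instead of compound, blank uses buffer instead of enzyme. Absorbance read at 405 nm; % inhibition from blank-corrected OD of test versus control; IC50 fitted from the inhibition-concentration series.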

The target of assay [3] is T2, 3-hydroxy-3-methylglutaryl-coenzyme A reductase (Sus scrofa, UniProt Q1W675).
T2 sequence (Q1W675 whole entry): T1 sequence (whole entry)
Described as §1. The method in brief: as §2

Assay [4] is described as follows: Inhibition of rat small intestinal mucosal alpha-glucosidase using p-nitrophenyl-alpha-D-glucopyranoside as substrate by HPLC method. The method in brief:
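Rat intestinal α-glucosidase; after incubation the product 4-nitrophenol is quantified at once by HPLC (gradient from 20% acetonitrile in water with 0.1‰ TFA to 100% acetonitrile over 10 min). Each concentration run 3 times in parallel; % inhibition from peak areas versus control minus control blank; IC50 from the concentration series.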

For assay [5], the system named is Mus musculus. As to the kind of experiment: Antiobesity activity in C57BL/6J DIO mouse assessed as reduction in weight gain at 3 mg/kg administered daily via oral gavage for 5 weeks relative to vehicle-treated control. In kind it is functional. The method in brief:
(§3)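 Male C57BL/6J mice on high-fat diet, n = 8 per group, grouped by blood glucose and body weight. Daily oral gavage at 0.3, 1.0 or 3.0 mg/kg in soybean vehicle for 5 weeks. Vehicle groups were on normal diet and on high-fat diet.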

The test system of assay [6] is Mus musculus. As to the kind of experiment: Antiobesity activity in C57BL/6J DIO mouse assessed as reduction in LEE index at 3 mg/kg administered daily via oral gavage for 5 weeks. In kind it is functional, organism-based. The method in brief:
as §3

The subject of assay [7] is Mus musculus. The assay is described as follows: Antiobesity activity in C57BL/6J DIO mouse assessed as reduction in cumulative food intake at 3 mg/kg administered daily via oral gavage for 5 weeks. In kind it is functional, organism-based. The method in brief: as §3

For orientation: IC50 means the point on the concentration scale where inhibition reaches its midpoint. The low end stands for greater potency, the high end for weaker potency. In assay [1], `CC(C)=CCC/C(C)=C/CCC1=C[C@H](c2cc(O)ccc2O)OC1=O` came in with a concentration for half-maximal inhibition (IC50) of 0.38 µM.
Turning to `CC(C)=CCC/C(C)=C/CCC1=C[C@H](c2ccc3ccccc3c2)OC1=O`, the IC50 is 5.98 µM in assay [1] and 49.8 µM in assay [3]. Moreover, the inhibition entry in assay [2] was “Dose-dependent effect”.
The like results for `COc1ccc(OC)c([C@H]2C=C(CC/C=C(\C)CCC=C(C)C)C(=O)O2)c1` were, in that order, 12.1 µM, 13.2 µM and “Dose-dependent effect”.
In the case of `COCOc1ccccc1[C@H]1C=C(CC/C=C(\C)CCC=C(C)C)C(=O)O1`, the values for the IC50 in assay [1] and in assay [3] were 19.3 µM and 8.9 µM, respectively. The inhibition result in assay [2] is “Dose-dependent effect”.
With `CC(C)=CCC/C(C)=C/CCC1=C[C@H](c2ccc(C(C)C)cc2)OC1=O`, the IC50 is 32.8 µM in assay [1], 28.7 µM in assay [4] and 112 µM in assay [3]. For the same molecule, the inhibition entry in assay [2] was “Dose-dependent effect”.
As to `CC(C)=CCC/C(C)=C/CCC1=C[C@H](c2ccc([N+](=O)[O-])cc2)OC1=O`, the values for the IC50 in assay [1] and in assay [3] were 5.11 µM and 7.43 µM, respectively. Also, in assay [2], the inhibition entry was “Dose-dependent effect”.
The like results for `CC(C)=CCC/C(C)=C/CCC1=C[C@H](c2cc(F)c(F)c(F)c2)OC1=O` were, in that order, 2.04 µM, 38.2 µM and “Dose-dependent effect”.
The like results for `CC(C)=CCC/C(C)=C/CCC1=C[C@H](c2ccccc2[N+](=O)[O-])OC1=O` were, in that order, 0.26 µM, 18.9 µM and “Dose-dependent effect”.
As for `CC(C)=CCC/C(C)=C/CCC1=C[C@H](c2ccccc2)OC1=O`, the 50% inhibitory concentration (IC50) in assay [1] came out at 1.24 µM; in assay [3] it was 16.5 µM. Besides, the inhibition entry in assay [2] is “Dose-dependent effect”.
The like results for `CC(C)=CCC/C(C)=C/CCC1=C[C@H](c2ccccc2O)OC1=O` were, in that order, 2.27 µM, 6.76 µM and “Dose-dependent effect”.
In turn, `C[C@H]1O[C@H](O[C@H]2[C@H](O)[C@@H](O)[C@@H](O[C@H]3[C@H](O)[C@@H](O)C(O)O[C@@H]3CO)O[C@@H]2CO)[C@H](O)[C@@H](O)[C@@H]1N[C@H]1C=C(CO)[C@@H](O)[C@H](O)[C@H]1O` (stereo partly drawn) [ACARBOSE] came in with a concentration for half-maximal inhibition (IC50) in assay [1] of 1.26 µM. The result in the assay on Mus musculus [5], with Mus musculus [6] and with Mus musculus [7] was inactive.
In the case of `COc1ccc([C@H]2C=C(CC/C=C(\C)CCC=C(C)C)C(=O)O2)cc1`, the figures for the IC50 in assay [1] and in assay [3] were 21.7 µM and 6.21 µM, respectively. Further, in assay [2], the inhibition result was “Dose-dependent effect”.
`CC(C)c1c(C(=O)Nc2ccccc2)c(-c2ccccc2)c(-c2ccc(F)cc2)n1CC[C@@H](O)C[C@@H](O)CC(=O)O` [ATORVASTATIN] gave a concentration for half-maximal inhibition (IC50) in assay [3] of 0.93 µM.
`CC(C)=CCC/C(C)=C/CCC1=C[C@H](c2cc(F)ccc2F)OC1=O`: the half-inhibitory concentration (IC50) in assay [1] worked out at 1.59 µM; in assay [3] it was 25.1 µM. In addition, the inhibition entry in assay [2] was “Dose-dependent effect”.
Regarding `CCc1ccc([C@H]2C=C(CC/C=C(\C)CCC=C(C)C)C(=O)O2)cc1`, the figures for the half-maximal inhibitory concentration (IC50) in assay [1], in assay [4] and in assay [3] were 0.17 µM, 0.16 µM and 14.2 µM, respectively. Also, in assay [2], the inhibition result is “Dose-dependent effect”.
The like results for `CC(C)=CCC/C(C)=C/CCC1=C[C@H](c2ccc(C)cc2)OC1=O` were, in that order, 0.29 µM, 0.23 µM, 18.1 µM and “Dose-dependent effect”.
